For three molecules, Activity and fold change (FC) results are on record in ChEMBL document CHEMBL4304816, “A Novel Biphenyl-based Chemotype of Retinoid X Receptor Ligands Enables Subtype and Heterodimer Preferences” (ACS Med Chem Lett, 2019).

The source made the active and inactive calls. The rule behind the calls is not given here.

Holding throughout (type): cell-based
For test [1], the target named is T1, Retinoic acid receptor beta (Homo sapiens) (UniProt P10826).
T1 sequence (whole entry): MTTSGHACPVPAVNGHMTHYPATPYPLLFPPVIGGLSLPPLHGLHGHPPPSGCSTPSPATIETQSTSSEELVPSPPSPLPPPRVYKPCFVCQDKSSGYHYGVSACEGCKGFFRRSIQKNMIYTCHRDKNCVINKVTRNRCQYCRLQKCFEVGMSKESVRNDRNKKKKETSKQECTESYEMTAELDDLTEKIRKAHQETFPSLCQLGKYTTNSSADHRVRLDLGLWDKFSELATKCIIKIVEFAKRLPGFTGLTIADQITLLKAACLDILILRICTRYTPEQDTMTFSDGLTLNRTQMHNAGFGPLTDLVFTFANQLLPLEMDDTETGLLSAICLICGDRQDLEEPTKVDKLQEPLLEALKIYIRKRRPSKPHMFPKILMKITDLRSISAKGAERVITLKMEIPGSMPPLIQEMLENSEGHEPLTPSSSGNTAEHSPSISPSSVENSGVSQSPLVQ
The experiment in a line: Agonist activity at Gal4-LBD fused RARbeta (unknown origin) expressed in HEK293T cells at 20 uM after 14 to 16 hrs by dual-Glo luciferase assay. The method in brief: (§1)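 Gal4-hybrid reporter gene selectivity panel of related nuclear receptors (PPARα/β/γ, RARα/β/γ) in HEK293T cells. Activity is read as mean fold activation versus 0.1% DMSO vehicle, n ≥ 2.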

Test [2] has as its target T2, Retinoic acid receptor alpha (Homo sapiens) (UniProt P10276).
T2 sequence (whole entry): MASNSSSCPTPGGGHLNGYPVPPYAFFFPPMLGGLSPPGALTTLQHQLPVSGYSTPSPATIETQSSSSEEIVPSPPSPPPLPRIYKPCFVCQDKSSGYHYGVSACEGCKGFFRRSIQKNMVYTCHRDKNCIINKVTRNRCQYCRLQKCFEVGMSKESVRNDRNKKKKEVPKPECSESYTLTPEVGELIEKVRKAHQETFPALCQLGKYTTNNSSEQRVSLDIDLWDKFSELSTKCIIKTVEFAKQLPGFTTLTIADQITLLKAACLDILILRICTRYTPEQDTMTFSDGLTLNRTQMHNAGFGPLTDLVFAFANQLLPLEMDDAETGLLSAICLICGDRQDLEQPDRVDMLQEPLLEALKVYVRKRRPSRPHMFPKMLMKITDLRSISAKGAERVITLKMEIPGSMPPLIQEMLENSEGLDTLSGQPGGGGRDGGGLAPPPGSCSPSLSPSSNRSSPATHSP
The experiment in a line: Agonist activity at Gal4-LBD fused RARalpha (unknown origin) expressed in HEK293T cells at 20 uM after 14 to 16 hrs by dual-Glo luciferase assay. The method in brief:
as §1

The target in test [3] is T3, Peroxisome proliferator-activated receptor alpha (Homo sapiens) (UniProt Q07869).
T3 sequence (whole entry): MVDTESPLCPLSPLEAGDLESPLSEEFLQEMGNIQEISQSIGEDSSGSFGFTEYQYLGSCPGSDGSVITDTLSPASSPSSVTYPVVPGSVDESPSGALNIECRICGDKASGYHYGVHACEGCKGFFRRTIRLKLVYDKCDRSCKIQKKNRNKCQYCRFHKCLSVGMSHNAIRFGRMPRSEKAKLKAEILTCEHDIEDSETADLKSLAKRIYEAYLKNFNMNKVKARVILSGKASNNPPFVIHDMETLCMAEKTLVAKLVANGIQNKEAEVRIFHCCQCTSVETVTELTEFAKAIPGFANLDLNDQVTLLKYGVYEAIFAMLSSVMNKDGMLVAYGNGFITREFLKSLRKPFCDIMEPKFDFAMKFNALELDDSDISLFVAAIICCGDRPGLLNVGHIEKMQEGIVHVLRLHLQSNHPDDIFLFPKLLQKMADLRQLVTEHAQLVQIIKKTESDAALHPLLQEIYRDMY
The experiment in a line: Agonist activity at Gal4-LBD fused PPARalpha (unknown origin) expressed in HEK293T cells at 20 uM after 14 to 16 hrs by dual-Glo luciferase assay. In short, it runs like this: as §1

The species named for another test is Homo sapiens. The experiment in a line: Agonist activity at full-length human PPARgamma/RXR expressed in HEK293T cells at 10 uM after 14 to 16 hrs in presence of 1 uM rosiglitazone by dual-glo luciferase reporter gene assay relative to rosiglitazone. The method in brief:
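RXR:PPARγ heterodimer reporter assay run with reference PPARγ agonist rosiglitazone (1 μM) co-applied. Read-out is mean relative synergistic activation, from three independent experiments each run in duplicate.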

Test [4] addresses T4, Retinoic acid receptor RXR-beta (Homo sapiens) (UniProt P28702).
T4 sequence (whole entry): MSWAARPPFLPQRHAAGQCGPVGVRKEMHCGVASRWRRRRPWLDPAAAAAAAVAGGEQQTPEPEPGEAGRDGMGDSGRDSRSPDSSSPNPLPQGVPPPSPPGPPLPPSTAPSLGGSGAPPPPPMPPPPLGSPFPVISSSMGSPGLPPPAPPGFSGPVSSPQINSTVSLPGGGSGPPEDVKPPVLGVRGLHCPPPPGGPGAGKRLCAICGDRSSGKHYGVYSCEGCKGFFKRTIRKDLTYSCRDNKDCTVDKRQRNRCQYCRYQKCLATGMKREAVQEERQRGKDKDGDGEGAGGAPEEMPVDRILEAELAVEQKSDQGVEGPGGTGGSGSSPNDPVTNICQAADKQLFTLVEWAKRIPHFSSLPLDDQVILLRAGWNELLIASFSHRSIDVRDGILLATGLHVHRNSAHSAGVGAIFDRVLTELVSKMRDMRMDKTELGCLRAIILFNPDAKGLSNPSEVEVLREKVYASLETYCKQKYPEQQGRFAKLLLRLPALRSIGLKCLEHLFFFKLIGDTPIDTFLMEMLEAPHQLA
The experiment in a line: Agonist activity at Gal4-LBD fused RXRbeta (unknown origin) expressed in HEK293T cells assessed as fold activation after 14 to 16 hrs by dual-Glo luciferase assay relative to untreated control. The method in brief: (§2)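 Gal4-hybrid RXRα/β/γ reporter gene assays in HEK293T cells. Fold activation is the maximal fold activation versus 0.1% DMSO.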

In test [5] the target is T5, Retinoic acid receptor RXR-gamma (Homo sapiens) (UniProt P48443).
T5 sequence (whole entry): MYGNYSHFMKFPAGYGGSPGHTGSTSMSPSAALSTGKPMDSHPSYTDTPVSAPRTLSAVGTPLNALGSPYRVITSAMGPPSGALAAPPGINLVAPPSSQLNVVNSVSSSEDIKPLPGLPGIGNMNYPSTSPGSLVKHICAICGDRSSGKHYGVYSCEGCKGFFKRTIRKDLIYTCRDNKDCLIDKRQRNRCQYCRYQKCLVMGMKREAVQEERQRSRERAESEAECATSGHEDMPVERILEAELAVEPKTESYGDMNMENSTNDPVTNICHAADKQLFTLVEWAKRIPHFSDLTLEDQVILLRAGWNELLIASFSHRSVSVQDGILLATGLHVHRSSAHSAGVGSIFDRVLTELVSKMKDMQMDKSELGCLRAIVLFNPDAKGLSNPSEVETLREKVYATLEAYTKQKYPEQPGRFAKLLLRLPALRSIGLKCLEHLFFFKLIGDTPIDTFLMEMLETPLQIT
The experiment in a line: Agonist activity at Gal4-LBD fused RXRgamma (unknown origin) expressed in HEK293T cells assessed as fold activation at 10 uM after 14 to 16 hrs by dual-Glo luciferase assay relative to untreated control. In short, it runs like this: as §2

Regarding `Cc1cc(-c2ccc(C(=O)O)cc2)cc(C(C)(C)C)c1`, the outcome in test [1], in test [2] and in test [3] was Active.
As to `Cc1cc(-c2cc(C(F)(F)F)cc(C(F)(F)F)c2)ccc1CC(=O)O`, in the test filed under Homo sapiens, the Activity worked out at 84%.
In the case of `Cc1cc(-c2cc(C(C)(C)C)cc(C(C)(C)C)c2)ccc1C(=O)O`, the fold change (FC) turned out to be 38 in test [4] and 1 in test [5].
